Our source for the Weight, Prodrug reduction and viability values is ChEMBL document CHEMBL1127365, “Self-immolative prodrugs: candidates for antibody-directed enzyme prodrug therapy in conjunction with a nitroreductase enzyme” (J Med Chem, 1994).

For data set [1], the system named is Mus musculus. Nature of the data set: Tested in vivo toxicity in mouse at dose 1 mg/kg when administered intraperitoneally on day 9. It counts as organism-based. Further details: dose 1 mg/kg, route intraperitoneal. Particulars: ip. In short, it runs like this:
(§1)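 Balb C mice (20-25 g), groups of 3, fed rodent diet and water ad libitum. Single ip injection in arachis oil at 1, 5, 10 or 100 mg/kg. Untreated and arachis-oil-only groups served as controls. Body weight recorded as % of day 0 on days 2, 3, 7 and 9.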

The subject of data set [2] is Mus musculus. Nature of the data set: Tested in vivo toxicity in mouse at dose 1 mg/kg when administered intraperitoneally on day 3. It counts as organism-based. Further details: dose 1 mg/kg, route intraperitoneal. Particulars: ip. In short, it runs like this: as §1
For data set [3], the system named is Mus musculus. Nature of the data set: Tested in vivo toxicity in mouse at dose 1 mg/kg when administered intraperitoneally on day 2. It counts as organism-based. Further details: dose 1 mg/kg, route intraperitoneal. The following applies: ip. In short, it runs like this: as §1
The test system of data set [4] is Mus musculus. Nature of the data set: Tested in vivo toxicity in mouse at dose 1 mg/kg when administered intraperitoneally on day 7. It counts as organism-based. Further details: dose 1 mg/kg, route intraperitoneal. Particulars: ip. In short, it runs like this: as §1
The test system of data set [5] is V79. Nature of the data set: (§2) Tested for the effect of enzyme activation on the cytotoxicity at 50 uM when incubated with chinese hamster V79 cells in presence of NADH. It counts as functional, Cricetulus griseus. In outline:
(§3)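 Chinese hamster V79 cells (2 × 10^5/mL) in PBS were exposed to the test agent plus NADH (500 μM), without enzyme, for 2 h at 37 °C. Cells were then harvested and assayed for colony-forming ability, reported as % survival. The supernatant was assayed by HPLC for remaining prodrug.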

The test system of data set [6] is V79. Nature of the data set: (§4) Tested for the effect of enzyme activation on the cytotoxicity at 50 uM when incubated with chinese hamster V79 cells. Particulars: Cricetulus griseus, read-out: Survival. Type of data set: functional.
Data set [7] relates to V79. The data set is described as §2. It counts as functional. Particulars: Cricetulus griseus, read-out: Survival. In outline: as §3
Data set [8] concerns V79. Nature of the data set: (§5) Tested for the effect of enzyme activation on the cytotoxicity at 50 uM when incubated with chinese hamster V79 cells in presence of NADH and nitroreductase enzyme. It counts as functional, Cricetulus griseus. In outline: (§6)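 Chinese hamster V79 cells (2 × 10^5/mL) in PBS were exposed to the test agent with NADH (500 μM) and E. coli B nitroreductase (10 μg/mL) for 2 h at 37 °C. Cells were then harvested and assayed for colony-forming ability, reported as % survival. The supernatant was assayed by HPLC for remaining prodrug, giving % prodrug reduction.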

Data set [9] has as its system V79. The description is as §4. Type of data set: functional, Cricetulus griseus.
The test system of data set [10] is V79. Described as §5. Type of data set: functional. The following applies: Cricetulus griseus, read-out: Survival. In short, it runs like this: as §6
The test system of data set [11] is V79. Nature of the data set: (§7) Tested for the effect of enzyme activation on the cytotoxicity at 1 uM when incubated with chinese hamster V79 cells in presence of NADH and nitroreductase enzyme. Type of data set: functional. Particulars: Cricetulus griseus, read-out: Survival. In short, it runs like this:
as §6

In data set [12] the test system is V79. Nature of the data set: (§8) Tested for the effect of enzyme activation on the cytotoxicity at 1 uM when incubated with chinese hamster V79 cells. It counts as functional, Cricetulus griseus.
Data set [13] deals with V79. Described as §7. Type of data set: functional, Cricetulus griseus. In short, it runs like this: as §6
Data set [14] relates to V79. Nature of the data set: (§9) Tested for the effect of enzyme activation on the cytotoxicity at 1 uM when incubated with chinese hamster V79 cells in presence of NADH. Type of data set: functional, Cricetulus griseus.
The test system of data set [15] is V79. The description is as §8. Type of data set: functional. Particulars: Cricetulus griseus, read-out: Survival.
For data set [16], the system named is V79. The description is as §9. Type of data set: functional. The following applies: Cricetulus griseus, read-out: Survival. In short, it runs like this:
as §3

For data set [17], the system named is V79. Nature of the data set: (§10) Tested for the effect of enzyme activation on the cytotoxicity at 10 uM when incubated with chinese hamster V79 cells. It counts as functional. Particulars: Cricetulus griseus, read-out: Survival. In outline:
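Chinese hamster V79 cells (2 × 10^5/mL) in PBS were exposed to the test agent alone, without NADH or NR, for 2 h at 37 °C. Cells were then harvested and assayed for colony-forming ability, reported as % survival. The supernatant was checked by HPLC for remaining prodrug.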

The subject of data set [18] is V79. Nature of the data set: (§11) Tested for the effect of enzyme activation on the cytotoxicity at 10 uM when incubated with chinese hamster V79 cells in presence of NADH. It counts as functional. Particulars: Cricetulus griseus, read-out: Survival. In short, it runs like this:
as §3

The test system of data set [19] is V79. Nature of the data set: (§12) Tested for the effect of enzyme activation on the cytotoxicity at 10 uM when incubated with chinese hamster V79 cells in presence of NADH and nitroreductase enzyme. It counts as functional. The following applies: Cricetulus griseus, read-out: Survival. In outline: as §6
Data set [20] relates to V79. The description is as §11. It counts as functional, Cricetulus griseus. In outline:
as §3

Data set [21] relates to V79. The data set is described as §12. Type of data set: functional, Cricetulus griseus. In outline:
as §6

Data set [22] concerns V79. The data set is described as §10. It counts as functional, Cricetulus griseus.
Data set [23] has as its system V79. The description is as §9. It counts as functional, Cricetulus griseus. In outline:
as §3
This is another data set of the same source.

Data set [24] relates to Mus musculus. Nature of the data set: In vivo toxicity in mouse at dose 100 mg/kg when administered intraperitoneally on day 9. Type of data set: organism-based. The following applies: ip. Further details: dose 100 mg/kg, route intraperitoneal. In short, it runs like this:
(§13)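 Balb C mice (20-25 g), groups of 3, single ip injection in arachis oil; doses 1, 5, 10 or 100 mg/kg. Untreated and arachis-oil-only groups served as controls. Mice were fed rodent diet and water ad libitum. Body weight was recorded as % of day 0 on days 2, 3, 7 and 9, and deaths were noted.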

Data set [25] concerns Mus musculus. Nature of the data set: In vivo toxicity in mouse at dose 1 mg/kg when administered intraperitoneally on day 3. Further details: dose 1 mg/kg, route intraperitoneal. It counts as organism-based. The following applies: ip. In outline:
as §13

The test system of data set [26] is Mus musculus. Nature of the data set: In vivo toxicity in mouse at dose 1 mg/kg when administered intraperitoneally on day 2. Particulars: ip. Further details: dose 1 mg/kg, route intraperitoneal. It counts as organism-based. In short, it runs like this:
as §13

Data set [27] deals with Mus musculus. Nature of the data set: In vivo toxicity in mouse at dose 1 mg/kg when administered intraperitoneally on day 9. Further details: dose 1 mg/kg, route intraperitoneal. Type of data set: organism-based. The following applies: ip. In short, it runs like this:
as §13

Data set [28] has as its system Mus musculus. Nature of the data set: In vivo toxicity in mouse at dose 100 mg/kg when administered intraperitoneally on day 7. Further details: dose 100 mg/kg, route intraperitoneal. The following applies: ip. Type of data set: organism-based. In short, it runs like this: as §13
Data set [29] concerns Mus musculus. Nature of the data set: In vivo toxicity in mouse at dose 100 mg/kg when administered intraperitoneally on day 2. Type of data set: organism-based. Further details: dose 100 mg/kg, route intraperitoneal. Particulars: ip. In short, it runs like this:
as §13

Data set [30] has as its system Mus musculus. Nature of the data set: In vivo toxicity in mouse at dose 1 mg/kg when administered intraperitoneally on day 7. Type of data set: organism-based. Further details: dose 1 mg/kg, route intraperitoneal. The following applies: ip. In short, it runs like this:
as §13

Data set [31] deals with Mus musculus. Nature of the data set: In vivo toxicity in mouse at dose 10 mg/kg when administered intraperitoneally on day 3. It counts as organism-based. Further details: dose 10 mg/kg, route intraperitoneal. The following applies: ip. In short, it runs like this: as §13
Data set [32] concerns Mus musculus. Nature of the data set: In vivo toxicity in mouse at dose 100 mg/kg when administered intraperitoneally on day 3. It counts as organism-based. Further details: dose 100 mg/kg, route intraperitoneal. The following applies: ip. In outline:
as §13

For data set [33], the system named is Mus musculus. Nature of the data set: In vivo toxicity in mouse at dose 10 mg/kg when administered intraperitoneally on day 2. Further details: dose 10 mg/kg, route intraperitoneal. The following applies: ip. Type of data set: organism-based. In short, it runs like this: as §13
In data set [34] the test system is Mus musculus. Nature of the data set: In vivo toxicity in mouse at dose 10 mg/kg when administered intraperitoneally on day 7. Type of data set: organism-based. Further details: dose 10 mg/kg, route intraperitoneal. The following applies: ip. In outline:
as §13

For data set [35], the system named is Mus musculus. Nature of the data set: In vivo toxicity in mouse at dose 10 mg/kg when administered intraperitoneally on day 9. It counts as organism-based. Further details: dose 10 mg/kg, route intraperitoneal. Particulars: ip. In outline:
as §13

Take `Cc1c2oc3c(C)ccc(C(=O)N[C@@H]4C(=O)N[C@H](C(C)C)C(=O)N5CCC[C@H]5C(=O)N(C)CC(=O)N(C)[C@@H](C(C)C)C(=O)O[C@@H]4C)c3nc-2c(C(=O)N[C@@H]2C(=O)N[C@H](C(C)C)C(=O)N3CCC[C@H]3C(=O)N(C)CC(=O)N(C)[C@@H](C(C)C)C(=O)O[C@@H]2C)c(N)c1=O` (stereo in doubt) [DACTINOMYCIN]: the Weight is reported as 103% with Mus musculus [1], 95% in the data set with Mus musculus [2], 98.6% in the data set with Mus musculus [3] and 101.6% with Mus musculus [4].
On to `O=C(Nc1ccc(N(CCCl)CCCl)cc1)OCc1ccc([N+](=O)[O-])cc1`, for which the Prodrug reduction in the data set on V79 [5] was determined as 0%; with V79 [8], 30%; with V79 [9], 0%. Besides, the figures for the viability at 50 µM in the data set on V79 [6], with V79 [7] and in the data set with V79 [10] were 27.1%, 34.1% and < 0.001%, respectively.
With `COC12C(COC(N)=O)C3=C(C(O)=C(C)C(=N)C3=O)N1CC1C2N1C(=O)OCc1ccc([N+](=O)[O-])cc1` (stereo unspecified), the viability at 1 µM is 25.4% in the data set with V79 [11], 76.7% in the data set on V79 [15] and 70.8% in the data set on V79 [16]. The Prodrug reduction with V79 [12] is listed as 0%; with V79 [13], 91%; in the data set with V79 [14] it was 0%.
Turning to `O=C(OCc1ccc([N+](=O)[O-])cc1)Oc1ccc(N(CCCl)CCCl)cc1`, the viability at 10 µM in the data set with V79 [17] is 56.4%; in the data set on V79 [18], 45.8%; in the data set on V79 [19], 43.3%. Moreover, the Prodrug reduction in the data set on V79 [20] is 0%; in the data set with V79 [21] it was 86%; in the data set on V79 [22] it was 0%.
As for `Cc1c2oc3c(C)ccc(C(=O)N[C@@H]4C(=O)N[C@H](C(C)C)C(=O)N5CCC[C@H]5C(=O)N(C)CC(=O)N(C)[C@@H](C(C)C)C(=O)O[C@@H]4C)c3nc-2c(C(=O)N[C@@H]2C(=O)N[C@H](C(C)C)C(=O)N3CCC[C@H]3C(=O)N(C)CC(=O)N(C)[C@@H](C(C)C)C(=O)O[C@@H]2C)c(NC(=O)OCc2ccc([N+](=O)[O-])cc2)c1=O` [listing 1 of 2 here], the viability at 1 µM in the data set on V79 [11] was 27.4%; in the data set with V79 [15] it was 98.3%; with V79 [16], 102%. The Prodrug reduction with V79 [12] worked out at 0%; in the data set with V79 [13] it was 90.5%; with V79 [23], 0%; in the data set on V79 [20] it was 0%; with V79 [21] it was 93%; in the data set on V79 [22] it was 0%. For the same compound, the viability at 10 µM is 39.3% in the data set with V79 [17], 44.6% with V79 [18] and < 0.001% in the data set with V79 [19].
As for `Cc1c2oc3c(C)ccc(C(=O)N[C@@H]4C(=O)N[C@H](C(C)C)C(=O)N5CCC[C@H]5C(=O)N(C)CC(=O)N(C)[C@@H](C(C)C)C(=O)O[C@@H]4C)c3nc-2c(C(=O)N[C@@H]2C(=O)N[C@H](C(C)C)C(=O)N3CCC[C@H]3C(=O)N(C)CC(=O)N(C)[C@@H](C(C)C)C(=O)O[C@@H]2C)c(NC(=O)OCc2ccc([N+](=O)[O-])cc2)c1=O` [listing 2 of 2 here], the Weight in the data set with Mus musculus [24] is 96%; with Mus musculus [25], 101%; in the data set with Mus musculus [26], 102%; in the data set with Mus musculus [27], 103%; in the data set on Mus musculus [28] it was 95%; in the data set on Mus musculus [29], 96.4%. For the same compound, the Weight with Mus musculus [30] was found to be 101%; with Mus musculus [31], 105%; in the data set with Mus musculus [32], 95.6%; in the data set on Mus musculus [33], 109%; in the data set with Mus musculus [34], 108%; with Mus musculus [35] it was 110%.
